In brackets after ≈: the same amount, converted by molar mass.
How the values were obtained:
Staphylococcus aureus = test: Antibacterial activity against Staphylococcus aureus ATCC 29213 after 20 hrs by two fold dilution method; type: functional; conditions: ATCC 29213, 20 h
Method in brief: (§1)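 Twofold agar dilution in Mueller–Hinton agar. Compounds were dissolved in DMSO and diluted into the medium at final 128–1 µg/mL. The inoculum was 10^4 CFU/plate, and a medium-plus-DMSO plate served as negative control. Plates were incubated at 35 °C for 20 h. MIC was taken as the lowest concentration giving complete growth inhibition. Experiments were run three times.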

Bacillus subtilis = test: Antibacterial activity against Bacillus subtilis MTCC 121 after 20 hrs by two fold dilution method; type: functional; conditions: MTCC 121, 20 h; method in brief: as §1
Streptococcus mutans = test: Antibacterial activity against Streptococcus mutans MTCC 890 after 20 hrs by two fold dilution method; type: functional; conditions: MTCC 890, 20 h; method in brief: as §1
Escherichia coli = test: Antibacterial activity against Escherichia coli ATCC 25922 after 20 hrs by two fold dilution method; type: functional; conditions: ATCC 25922, 20 h; method in brief: as §1
Pseudomonas aeruginosa = test: Antibacterial activity against Pseudomonas aeruginosa MTCC 741 after 20 hrs by two fold dilution method; type: functional; conditions: MTCC 741, 20 h; method in brief: as §1
Salmonella typhi = test: Antibacterial activity against Salmonella typhi MTCC 733 after 20 hrs by two fold dilution method; type: functional, Salmonella enterica subsp. enterica serovar Typhi; conditions: Salmonella enterica, MTCC 733, 20 h
Method in brief: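 Twofold agar dilution in Mueller–Hinton agar. Compounds dissolved in DMSO and diluted into medium to final 128–1 µg/mL; medium with DMSO at the same dilution as negative control. Inoculum 10^4 CFU/plate; incubated 35 °C for 20 h. MIC taken as lowest concentration giving complete growth inhibition, in µg/mL. Ampicillin and ciprofloxacin as references; three independent experiments.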

Candida albicans [1] = test: Antifungal activity against Candida albicans MTCC 1637 at 300 ug/disk after 7 days by disk diffusion method; type: functional; conditions: MTCC 1637, 168 h, read-out: IZ
Method in brief: (§2)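 Disc diffusion on Mueller–Hinton agar seeded with a standardized suspension, following NCCLS. Sterile 6 mm paper discs held 300 µg of test compound, amphotericin B at 10 µg as reference, or DMSO alone as negative control. Plates were incubated at 28 ± 2 °C for 7 days. Inhibition zone diameters (mm) were measured in triplicate and scored as 10–15, 16–21 or 22–28 mm.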

Aspergillus niger [2] = test: Antifungal activity against Aspergillus niger at 300 ug/disk after 7 days by disk diffusion method; type: functional; conditions: 168 h, read-out: IZ; method in brief: as §2
Aspergillus flavus [3] = test: Antifungal activity against Aspergillus flavus at 300 ug/disk after 7 days by disk diffusion method; type: functional; conditions: 168 h, read-out: IZ; method in brief: as §2
Candida albicans [4] = test: Antifungal activity against Candida albicans MTCC 1637 at 10 ug/disk after 7 days by disk diffusion method; type: functional; conditions: MTCC 1637, 168 h, read-out: IZ
Aspergillus niger [5] = test: Antifungal activity against Aspergillus niger at 10 ug/disk after 7 days by disk diffusion method; type: functional; conditions: 168 h, read-out: IZ
Aspergillus flavus [6] = test: Antifungal activity against Aspergillus flavus at 10 ug/disk after 7 days by disk diffusion method; type: functional; conditions: 168 h, read-out: IZ

Compound | MIC (Staphylococcus aureus) [µg/mL] | MIC (Bacillus subtilis) [µg/mL] | MIC (Streptococcus mutans) [µg/mL] | MIC (Escherichia coli) [µg/mL] | MIC (Pseudomonas aeruginosa) [µg/mL] | MIC (Salmonella typhi) [µg/mL] | zone of inhibition at 300 µg/disc (Candida albicans [1]) [mm] | zone of inhibition at 300 µg/disc (Aspergillus niger [2]) [mm] | zone of inhibition at 300 µg/disc (Aspergillus flavus [3]) [mm] | zone of inhibition at 10 µg/disc (Candida albicans [4]) [mm] | zone of inhibition at 10 µg/disc (Aspergillus niger [5]) [mm] | zone of inhibition at 10 µg/disc (Aspergillus flavus [6]) [mm]
Cc1nnc(Cn2cnc3ccccc32)o1 | 16 (≈ 74.7 µM) | 16 (≈ 74.7 µM) | 16 (≈ 74.7 µM) | 16 (≈ 74.7 µM) | > 128 | 32 (≈ 149 µM) | 16 | 16 | 16 | – | – | –
CCc1nnc(Cn2cnc3ccccc32)o1 | 32 (≈ 140 µM) | 32 (≈ 140 µM) | 16 (≈ 70.1 µM) | 16 (≈ 70.1 µM) | > 128 | 64 (≈ 280 µM) | 10 | < 10 | 10 | – | – | –
Cc1nc2ccccc2n1Cc1nnc(-c2ccccc2Cl)o1 | – | – | 16 (≈ 49.3 µM) | > 128 | – | 32 (≈ 98.5 µM) | 16 | 16 | 16 | – | – | –
Cc1nnc(Cn2c(C)nc3ccccc32)o1 | 4 (≈ 17.5 µM) | 4 (≈ 17.5 µM) | 8 (≈ 35 µM) | 64 (≈ 280 µM) | 64 (≈ 280 µM) | 16 (≈ 70.1 µM) | 22 | 16 | 16 | – | – | –
Oc1ccccc1-c1nnc(Cn2cnc3ccccc32)o1 | 32 (≈ 109 µM) | – | – | 64 (≈ 219 µM) | 64 (≈ 219 µM) | 16 (≈ 54.7 µM) | – | – | – | – | – | –
COc1ccccc1-c1nnc(Cn2c(C)nc3ccccc32)o1 | 8 (≈ 25 µM) | 4 (≈ 12.5 µM) | 8 (≈ 25 µM) | 64 (≈ 200 µM) | 64 (≈ 200 µM) | 16 (≈ 49.9 µM) | 16 | 16 | 16 | – | – | –
ClCc1nnc(Cn2cnc3ccccc32)o1 | 16 (≈ 64.3 µM) | 32 (≈ 129 µM) | 16 (≈ 64.3 µM) | – | 32 (≈ 129 µM) | 64 (≈ 257 µM) | 16 | 10 | 10 | – | – | –
ClCCc1nnc(Cn2cnc3ccccc32)o1 | 16 (≈ 60.9 µM) | 16 (≈ 60.9 µM) | – | – | 32 (≈ 122 µM) | 64 (≈ 244 µM) | 16 | 16 | 10 | – | – | –
Cc1nc2ccccc2n1Cc1nnc(-c2ccccc2O)o1 | – | 16 (≈ 52.2 µM) | 8 (≈ 26.1 µM) | 32 (≈ 104 µM) | – | 32 (≈ 104 µM) | – | – | – | – | – | –
COc1ccc(-c2nnc(Cn3cnc4ccccc43)o2)cc1 | 16 (≈ 52.2 µM) | 32 (≈ 104 µM) | 16 (≈ 52.2 µM) | 64 (≈ 209 µM) | 32 (≈ 104 µM) | 32 (≈ 104 µM) | 16 | < 10 | < 10 | – | – | –
C[C@@H]1[C@H](O)[C@@H](C)/C=C/C=C/C=C/C=C/C=C/C=C/C=C/[C@H](O[C@@H]2O[C@H](C)[C@@H](O)[C@H](N)[C@@H]2O)C[C@@H]2O[C@](O)(C[C@@H](O)C[C@@H](O)[C@H](O)CC[C@@H](O)C[C@@H](O)CC(=O)O[C@H]1C)C[C@H](O)[C@H]2C(=O)O [AMPHOTERICIN B] | – | – | – | – | – | – | – | – | – | 22 | 22 | 22
CC1(C)S[C@@H]2[C@H](NC(=O)[C@H](N)c3ccccc3)C(=O)N2[C@H]1C(=O)O [AMPICILLIN] | 2 (≈ 5.72 µM) | 2 (≈ 5.72 µM) | 2 (≈ 5.72 µM) | 4 (≈ 11.4 µM) | > 128 | > 128 | – | – | – | – | – | –
O=C(O)c1cn(C2CC2)c2cc(N3CCNCC3)c(F)cc2c1=O [CIPROFLOXACIN] | ≤ 1 | ≤ 1 | – | ≤ 1 | – | – | – | – | – | – | – | –

— ChEMBL document CHEMBL1154066, “Synthesis, physicochemical properties and antimicrobial activity of some new benzimidazole derivatives” (2009)
